Columns and labels:
[1] = melting temperature; fluorescence melt of hairpins on a sequencing array, two-state fit, raised by 9.35 °C to match UV melts; conditions: sodium 0.088 M
In short: (§1)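 Melting temperature and folding enthalpy were derived from bootstrapped two-state fits. The fitted temperatures were raised by 9.35 °C to agree with UV melts, and four replicates were combined by inverse variance. The underlying data were Cy3 fluorescence images of library hairpins, with annealed Cy3 and quencher oligos, on a sequenced MiSeq flow cell in 50 mM Na-HEPES pH 8.0, 25 mM NaCl, taken in 2.5 °C steps up to 60 °C, normalised to pre-quench Cy3 and to control constructs.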

[2] = folding enthalpy; higher = less favourable; fluorescence melt of hairpins on a sequencing array, two-state fit; conditions: sodium 0.088 M
In short: as §1

Row | Sequence | Tm [1] | folding enthalpy [2]
1 | GGTGGCGAAAGCCAAACC ((((((....)))..))) | 47.2 °C | -14.2 kcal/mol
2 | GTTTTAGCGAAAGCTAAC (((..(((....)))))) | 33 °C | -13.2 kcal/mol
3 | GTCGGCGAAAGCCCTGAC ((((((....)))..))) | 35.6 °C | -10.4 kcal/mol
4 | GCTTGGCGAAAGCCCTGC ((..(((....)))..)) | 40.2 °C | -13.6 kcal/mol
5 | GTACTAGGAAACTAGCAC ((.((((....)))).)) | 32.2 °C | -22.1 kcal/mol
6 | GGCGTCGAAAGACGAGCC ((((((....)))..))) | 54 °C | -16.7 kcal/mol
7 | GGTTGTGGAAACATGACC (((..((....))..))) | 39.2 °C | -30.9 kcal/mol
8 | GCAGTGAAAACTGC (((((....))))) | 61.2 °C | -28.1 kcal/mol
9 | GCACACGAAAGTGTTTGC ((((((....)))..))) | 39.6 °C | -13.7 kcal/mol
10 | TGACTGAAAAGTCA (((((....))))) | 46 °C | -23.2 kcal/mol
11 | GTGCTTGGAAACAAACAC (((.(((....))).))) | 39.1 °C | -28.9 kcal/mol
12 | GATCGTTATACGATC ((((((...)))))) | 57.9 °C | -36.4 kcal/mol
13 | GGTACGGGAAACCATACC ((((.((....)).)))) | 36.7 °C | -28.2 kcal/mol
14 | GATCCTACAAAGGATC ((((((....)))))) | 49.5 °C | -36.3 kcal/mol
15 | GTCTTTGGAAACAAGGAC (((.(((....))).))) | 41.5 °C | -31.1 kcal/mol
16 | GCAGGCCGAAAGGCTGC (((.(((....)))))) | 67.3 °C | -22.2 kcal/mol
17 | GCGGTTGGCCGC ((((....)))) | 64.8 °C | -25.3 kcal/mol
18 | CGATTACGGAAACGTTCG (((..(((....)))))) | 38.5 °C | -21.5 kcal/mol
19 | GATCTCCTCGGAGATC ((((((....)))))) | 58 °C | -52.8 kcal/mol

Row | Sequence | Tm [1] | folding enthalpy [2]
20 | GTGAGGACGAAAGTCCAC (((..(((....)))))) | 47.9 °C | -13.9 kcal/mol
21 | GCTACGCGAAAGCGGGGC ((..(((....)))..)) | 63.7 °C | -20.7 kcal/mol
22 | GGTCGGGGAAACCCGGCC ((.((((....)))).)) | 66.2 °C | -42.7 kcal/mol
23 | GGCCTCGAAAGAGCCGCC ((((((....)))..))) | 57.2 °C | -20.3 kcal/mol
24 | GGCTAGGGAAACTTGGCC (((.(.(....).).))) | 40.6 °C | -25.9 kcal/mol
25 | GCTGGCGAAAGCCTAAGC ((((((....)))..))) | 51.5 °C | -16.5 kcal/mol
26 | GATCACACCTGTGATC ((((((....)))))) | 57.2 °C | -47.3 kcal/mol
27 | GATCGAAACATCGATC ((((((....)))))) | 50 °C | -39.9 kcal/mol
28 | GTGATTGGAAACGATCAC (((((.(....).))))) | 47.9 °C | -44.9 kcal/mol
29 | GCGTATCAACGC ((((....)))) | 53.9 °C | -25.6 kcal/mol
30 | GTCTCGGGAAACTGAGGC (.(((.(....).))).) | 38.8 °C | -30.8 kcal/mol
31 | GATACTGGAAACAGTGTC ((.((((....)))).)) | 44.7 °C | -25.9 kcal/mol
32 | GGGGTTACGAAAGTACCC (((..(((....)))))) | 51.4 °C | -22.8 kcal/mol
33 | GCAGACGCGAAAGCGTGC (((..(((....)))))) | 52 °C | -11.8 kcal/mol
34 | GCGAAGGGAAACCCTCGC ((((.((....)).)))) | 53.4 °C | -42.3 kcal/mol
35 | GCGCGGCGAAAGCATCGC (((..((....))..))) | 57.5 °C | -20.6 kcal/mol
36 | GTTTGCGGAAACGTAAGC (.((.((....)).)).) | 33 °C | -22 kcal/mol
37 | GCTAGGCGAAAGCCAAGC (((.(((....))).))) | 56.1 °C | -40 kcal/mol
38 | GGCATCGAAAGATGGCC ((((((....))).))) | 58.4 °C | -20.1 kcal/mol
